# The sample as a whole holds a higher share of hits than the screen did.
# T cruzi HTS = inhibitors of intracellular Trypanosoma cruzi, primary screen, cell-based, plate reader, single point, set 2; intracellular Trypanosoma cruzi in host cells; activity score (inhibition), % at 5.01 µM; AID 651903, 2012; actives 4.9% (n = 22,000); in the data active = activity score above about 55%;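 also: parasites and compound incubated about four days before reading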
# INS-1E rescue = protection of INS-1E cells from cytokine death, primary screen, ATP luminescence, single point; INS-1E cytokine-induced death, 48 h; normalised: neutral wells 0, positive control 100; protection from cytokine-induced ATP loss, % at 10 µM; actives 0.1% (n = 20,000); AID 488910, 2010;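 active = mean replicate protection from cytokine-induced ATP loss at least 50% and at least 75% of replicates each reaching 50%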
#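 Assay system – rat INS-1E insulinoma cell line · Quantity – 8000 cells per well · Buffer or medium – RPMI without phenol red, 5% FBS · Schedule – 48 h co-treatment, 10 min post-lysis read · Technique – luminescent ATP assay (CellTiter-Glo)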
# A1 apoptosis 2 = A1 inhibitors via caspase activation, primary screen, cell-based, luminescence, HTS, two replicates | MEF A1-2A-BIM cells, caspase-Glo luminescence, 3 h; percent of clofoctol response, DMSO zero | caspase activation, % (no concentration beside the values) | 24,000 tested, under 10 active; in the data active = caspase activation above about 5.9%
#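 System: mouse embryonic fibroblasts co-expressing A1 and BIM (A1-2A-BIM), primed for A1 dependence; amount: 2500 cells/well; doses: 50 nL pinned compound; schedule: cells settled overnight, compound exposure 3 h at 37 °C, 5% CO2; detection: Caspase-Glo 3/7 luminescence, 1 h at room temperature; read-out: Caspase-3/7 activation, seen as rise in luminescence signal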
# Hits are given with their value; i = inactive; nt = no result given.
SMILES,T cruzi HTS,INS-1E rescue,A1 apoptosis 2
C[C@H](CO)N1C[C@H](C)[C@H](CN(C)Cc2ccc(-c3ccccc3)cc2)Oc2c(NC(=O)Nc3cccc4ccccc34)cccc2C1=O,nt,nt,i
C[C@H](CO)N1C[C@H](C)[C@H](CN(C)C(=O)Nc2ccccc2)Oc2ccc(NC(=O)CCCCCC(=O)Nc3ccccc3N)cc2C1=O,i,i,i
C[C@H](CO)N1C[C@H](C)[C@@H](CN(C)Cc2ccccc2)Oc2ccc(N(C)C)cc2CC1=O,nt,nt,i
C[C@H]1CN([C@@H](C)CO)C(=O)c2cccc(NS(=O)(=O)c3ccc(Cl)cc3)c2O[C@H]1CN(C)Cc1ccc(-c2ccccc2)cc1,59,i,nt
COc1ccc(NC(=O)Nc2cccc3c2O[C@@H](CN(C)Cc2ccc(Oc4ccccc4)cc2)[C@@H](C)CN([C@H](C)CO)C3=O)cc1,63.0,i,i
C[C@@H]1CN([C@H](C)CO)C(=O)Cc2cc(NC(=O)Nc3ccc(F)cc3)ccc2O[C@@H]1CN(C)Cc1ccc(-c2ccccc2)cc1,61,i,nt
Cc1ccc(S(=O)(=O)Nc2cccc3c2O[C@@H](CN(C)Cc2ccc(Oc4ccccc4)cc2)[C@@H](C)CN([C@H](C)CO)C3=O)cc1,65,i,i
C[C@H](CO)N1C[C@H](C)[C@H](CN(C)Cc2ccc(-c3ccccc3)cc2)Oc2c(NS(=O)(=O)c3ccc(F)cc3)cccc2C1=O,58,i,i
Cc1ccc(S(=O)(=O)Nc2ccc3c(c2)CC(=O)N([C@@H](C)CO)C[C@H](C)[C@@H](CN(C)S(=O)(=O)c2cccs2)O3)cc1,i,i,i
C[C@H]1CN([C@@H](C)CO)C(=O)c2cc(NS(=O)(=O)c3cccs3)ccc2O[C@@H]1CN(C)Cc1ccc(Cl)c(Cl)c1,56.9,i,nt
O=C(N/N=C/c1ccc(O)cc1O)c1ccccc1O,67,i,i
C[C@H](CO)N1C[C@H](C)[C@@H](CN(C)Cc2ccc(-c3ccccc3)cc2)Oc2ccc(NC(=O)Nc3ccc(F)cc3)cc2CC1=O,nt,nt,i
Cc1ccc(S(=O)(=O)Nc2ccc3c(c2)CC(=O)N([C@@H](C)CO)C[C@H](C)[C@@H](CN(C)Cc2ccc(C(=O)Nc4ccccc4N)cc2)O3)cc1,i,i,i
O=C(N/N=C/C1CCCCC1)c1ccccc1O,i,i,nt
C[C@H](CO)N1C[C@H](C)[C@H](CN(C)C(=O)NC2CCCCC2)Oc2c(NS(=O)(=O)c3ccc(F)cc3)cccc2C1=O,59,i,i
C[C@H](CO)N1C[C@H](C)[C@H](CN(C)Cc2ccc(Cl)c(Cl)c2)Oc2c(NC(=O)CCCCCC(=O)Nc3ccccc3N)cccc2C1=O,65.9,i,i
C[C@H](CO)N1C[C@H](C)[C@H](CN(C)S(=O)(=O)c2ccc(Cl)cc2)Oc2ccc(NC(=O)Cc3cn(C)c4ccccc34)cc2C1=O,i,i,i
C[C@H](CO)N1C[C@H](C)[C@H](CN(C)S(=O)(=O)c2ccccc2)Oc2ncc(C#Cc3cccc(F)c3)cc2C1=O,i,nt,i
C[C@H](CO)N1C[C@H](C)[C@H](CN(C)C(=O)Nc2ccc(C(F)(F)F)cc2)Oc2c(NC(=O)Nc3ccc(C(F)(F)F)cc3)cccc2C1=O,78,i,nt
O=C(N/N=C/C=C/c1ccccc1)c1ccccc1O,i,i,i
C[C@@H]1CCCCO[C@H](CN(C)CC2CCCCC2)[C@H](C)CN([C@H](C)CO)C(=O)c2cc(NC(=O)Nc3ccc4c(c3)OCO4)ccc2O1,nt,nt,i
CC(C)(C)OC(=O)CC[C@@]12N=C(c3ccc(OCCCO)cc3)O[C@@H]1c1ccccc1N(CCS(=O)(=O)c1ccccc1)C2=O,nt,nt,i
Cc1ccc(S(=O)(=O)N(C)C[C@H]2Oc3ccc(NS(=O)(=O)c4cccs4)cc3CC(=O)N([C@H](C)CO)C[C@H]2C)cc1,72,i,i
CC(C)=CCC[C@@H](C)C/C=N/NC(=O)CCCCCCC(=O)Nc1ccccc1O,i,i,i
O=C(O)CCCCCCC(=O)N/N=C/c1cccc2ccccc12,i,i,nt
SMILES,T cruzi HTS,INS-1E rescue,A1 apoptosis 2
O=C(CCCCCCC(=O)Nc1ccccc1O)N/N=C/c1ccc(O)c(F)c1,i,i,i
COc1ccc(S(=O)(=O)Nc2ccc3c(c2)CC(=O)N([C@H](C)CO)C[C@H](C)[C@H](CN(C)S(=O)(=O)c2ccc(C)cc2)O3)cc1,i,i,i
C[C@@H]1CCCCO[C@@H](CN(C)C(=O)Nc2cccc3ccccc23)[C@@H](C)CN([C@@H](C)CO)C(=O)c2cc(NC(=O)Nc3ccc(C(F)(F)F)cc3)ccc2O1,nt,nt,i
O=C(N/N=C/c1cccnc1)c1ccccn1,nt,nt,i
C#CCOc1ccc(/C=N/NC(=O)c2ccccc2O)cc1,i,i,i
COc1ccc(S(=O)(=O)N(C)C[C@H]2Oc3ccc(NC(=O)Nc4cccc5ccccc45)cc3CC(=O)N([C@H](C)CO)C[C@H]2C)cc1,i,i,i
C[C@H]1CCCCO[C@H](CN(C)C(=O)Nc2ccc(C(F)(F)F)cc2)[C@@H](C)CN([C@@H](C)CO)C(=O)c2cc(NC(=O)Cc3ccccc3)ccc2O1,nt,nt,i
C[C@H]1CN([C@@H](C)CO)C(=O)c2cccc(NC(=O)Nc3ccccc3)c2O[C@@H]1CN(C)Cc1ccc(Oc2ccccc2)cc1,i,i,i
C[C@@H]1CN([C@H](C)CO)C(=O)c2cccc(NC(=O)Nc3ccccc3)c2O[C@@H]1CN(C)Cc1ccc(C(=O)Nc2ccccc2N)cc1,70,i,i
Cc1ccc(S(=O)(=O)Nc2ccc3c(c2)CC(=O)N([C@@H](C)CO)C[C@@H](C)[C@@H](CN(C)Cc2ccc(Oc4ccccc4)cc2)O3)cc1,70,i,nt
C[C@H](CO)N1C[C@H](C)[C@H](CN(C)S(=O)(=O)c2cccc(F)c2)Oc2ncc(C#Cc3cccc(F)c3)cc2C1=O,i,nt,nt
COc1ccc(CN(C)C[C@H]2Oc3ccc(NS(=O)(=O)c4ccc(Cl)cc4)cc3CC(=O)N([C@H](C)CO)C[C@H]2C)cc1,71,i,i
O=C(N/N=C/c1ccccc1Cl)c1ccccn1,i,i,i
COc1ccc2nc(Cl)nc(NC3CCCCC3)c2c1,nt,nt,i
O=C(CCCCCCC(=O)N/N=C/c1ccccn1)NO,nt,nt,i
O=C(N/N=C/c1ccccc1OCCO)c1ccccn1,i,i,i
O=C(CCCCCCC(=O)Nc1ccccc1O)N/N=C/c1ccc(Br)cc1,i,i,nt
O=C(N/N=C/c1cc(O)ccc1Br)c1ccccc1O,i,i,i

# Screens from PubChem BioAssay.
